Test results: ChEMBL document CHEMBL1142882, “Design, parallel synthesis and SAR of novel urotensin II receptor agonists” (Eur J Med Chem, 2007)
Calls of active or inactive are those of the source. The rule behind the calls is not given here.

How the values were obtained:
Type in all cases: functional, cell-based
[1] = target: T1, Urotensin-2 receptor (Homo sapiens) (UniProt Q9UKP6); assay: Agonist activity at human urotensin-2 receptor transfected in NIH3T3 cells after 5 days by R-SAT assay relative to urotensin-2
T1 sequence (whole entry): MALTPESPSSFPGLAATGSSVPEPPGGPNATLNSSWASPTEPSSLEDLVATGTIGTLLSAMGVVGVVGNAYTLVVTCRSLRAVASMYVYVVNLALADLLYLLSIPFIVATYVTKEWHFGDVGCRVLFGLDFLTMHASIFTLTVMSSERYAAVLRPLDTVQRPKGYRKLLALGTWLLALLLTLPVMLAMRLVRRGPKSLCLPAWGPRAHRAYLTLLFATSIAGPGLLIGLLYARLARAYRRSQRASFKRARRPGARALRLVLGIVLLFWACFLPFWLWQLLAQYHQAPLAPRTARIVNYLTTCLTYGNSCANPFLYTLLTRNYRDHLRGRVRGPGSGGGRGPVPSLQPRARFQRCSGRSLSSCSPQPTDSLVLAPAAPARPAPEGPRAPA
In short: (§1)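 NIH-3T3 cells grown to 80% confluence in DMEM with 10% bovine calf serum and 1% penicillin/streptomycin/glutamine, transfected 18 h with human UII receptor plus β-galactosidase marker, then trypsinized and frozen. Thawed batches were quality-checked with control compound, then incubated with compounds or reference ligands for five days in 5% CO₂. Reporter enzyme activity read at 420 nm.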

Urotensin-2 receptor = target: T2, Urotensin-2 receptor (Homo sapiens, UniProt Q9UKP6); assay: (§2) Agonist activity at human urotensin-2 receptor transfected in NIH3T3 cells after 5 days by R-SAT assay; in short: as §1
T2 sequence (Q9UKP6 whole entry): T1 sequence (whole entry)

[2] = target: T1, Urotensin-2 receptor (Homo sapiens); assay: as §2; in short: as §1

| Efficacy [1] [%] | EC50 (Urotensin-2 receptor) [nM] | Compound | further results |
| --- | --- | --- | --- |
| 133 | 129 | CN(C)CCC(NC(=O)/C=C/c1ccc(C(F)(F)F)cc1)c1ccc(Cl)cc1 (stereo not given) |  |
| 65 |  | COc1ccc(CC(=O)NC(CCN(C)C)c2ccc(Cl)cc2)cc1 (stereo not given) |  |
| 115 |  | CN(C)CCC(NC(=O)C#Cc1ccccc1)c1ccc2ccccc2c1 (stereo not given) |  |
| 97 | 1550 | Cc1ccc(C(CCN(C)C)NC(=O)/C=C/c2ccccc2)cc1 (stereo not given) |  |
| 113 | 1410 | COc1ccc(CCC(=O)NC(CCN(C)C)c2ccc3ccccc3c2)cc1 (stereo not given) |  |
| 73 |  | Cc1ccc(C(CCN(C)C)NC(=O)CCc2ccccc2)cc1 (stereo not given) |  |
| 128 |  | CN(C)CCC(NC(=O)/C=C/c1ccccc1)c1ccc(Cl)cc1 (stereo not given) |  |
| 101 |  | COc1ccc(CCC(=O)NC(CCN(C)C)c2ccc(Cl)cc2)cc1 (stereo not given) |  |
| 40 |  | CN(C)CCC(NC(=O)Cc1ccc(C(F)(F)F)cc1)c1ccc2ccccc2c1 (stereo not given) |  |
| 121 |  | CN(C)CCC(NC(=O)Cc1ccccc1)c1ccc2ccccc2c1 (stereo not given) |  |
| 124 |  | CN(C)CCC(NC(=O)C#Cc1ccccc1)c1ccc(Cl)cc1 (stereo not given) |  |

Second part, the compound before the results:

| Compound | Efficacy [1] [%] | EC50 (Urotensin-2 receptor) [nM] | further results |
| --- | --- | --- | --- |
| Cc1ccc(C(CCN(C)C)NC(=O)C#Cc2ccccc2)cc1 (stereo not given) | 131 |  |  |
| CN(C)CCC(NC(=O)Cc1ccc(C(F)(F)F)cc1)c1ccc(Cl)cc1 (stereo not given) | 53 |  |  |
| Cc1ccc(C(CCN(C)C)NC(=O)/C=C/c2ccc(C(F)(F)F)cc2)cc1 (stereo not given) | 96 | 437 |  |
| COc1ccc(CCC(=O)NC(CCN(C)C)c2ccc(C)cc2)cc1 (stereo not given) | 67 |  |  |
| CN(C)CCC(NC(=O)/C=C/c1ccccc1)c1ccc2ccccc2c1 (stereo not given) | 116 |  |  |
| CN(C)CCC(NC(=O)CCc1ccc(C(F)(F)F)cc1)c1ccc2ccccc2c1 (stereo not given) | 75 | 372 |  |
| Cc1ccc(C(CCN(C)C)NC(=O)CCc2ccc(C(F)(F)F)cc2)cc1 (stereo not given) | 60 |  |  |
| CN(C)CCC(NC(=O)CCc1ccccc1)c1ccc(Cl)cc1 (stereo not given) | 139 |  |  |
| COc1ccc(CC(=O)NC(CCN(C)C)c2ccc(C)cc2)cc1 (stereo not given) | 62 |  |  |
| CN(C)CCC(NC(=O)CCc1ccc(C(F)(F)F)cc1)c1ccc(Cl)cc1 (stereo not given) | 73 |  |  |
| CN(C)CCC(NC(=O)CCc1ccccc1)c1ccc2ccccc2c1 (stereo not given) | 107 |  |  |
| CN(C)CCC(NC(=O)Cc1ccccc1)c1ccc(Cl)cc1 (stereo not given) | 76 |  |  |
| COc1ccc(/C=C/C(=O)NC(CCN(C)C)c2ccc(C)cc2)cc1 (stereo not given) | 79 | 2000 |  |
| COc1ccc(CC(=O)NC(CCN(C)C)c2ccc3ccccc3c2)cc1 (stereo not given) |  |  | Activity [1]: inactive; Activity [2]: inactive |
| CN(C)CCC(NC(=O)/C=C/c1ccc(C(F)(F)F)cc1)c1ccc2ccccc2c1 (stereo not given) | 117 | 135 |  |
| COc1ccc(/C=C/C(=O)NC(CCN(C)C)c2ccc(Cl)cc2)cc1 (stereo not given) | 99 | 513 |  |
| COc1ccc(/C=C/C(=O)NC(CCN(C)C)c2ccc3ccccc3c2)cc1 (stereo not given) | 106 | 380 |  |
| Cc1ccc(C(CCN(C)C)NC(=O)Cc2ccccc2)cc1 (stereo not given) | 83 |  |  |
| Cc1ccc(C(CCN(C)C)NC(=O)Cc2ccc(C(F)(F)F)cc2)cc1 (stereo not given) | 25 |  |  |
